pIC50: −log10 of the molar value.
Target: E3 ubiquitin-protein ligase Mdm2 (Homo sapiens, UniProt Q00987)
Assay: Inhibition of GST fused human Hdm2 assessed as polyubiquitylation by electrochemiluminescence assay
How it was run: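 Cell-free ubiquitylation. Lysate GST-Hdm2 captured on glutathione-coated wells for 1 h at RT. E1/UbcH5B were pre-charged with ubiquitin, ATP and DTT in PBS for 30 min, then added with sample for 30 min at RT. Read-out was ruthenium anti-polyubiquitin electrochemiluminescence, normalised between no-inhibitor (0%) and EDTA (100%). Tested at 100–0.02 µg/mL in quadruplicate.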

Chain of E3 ubiquitin-protein ligase Mdm2 (Q00987 whole entry, the tested form may be a part): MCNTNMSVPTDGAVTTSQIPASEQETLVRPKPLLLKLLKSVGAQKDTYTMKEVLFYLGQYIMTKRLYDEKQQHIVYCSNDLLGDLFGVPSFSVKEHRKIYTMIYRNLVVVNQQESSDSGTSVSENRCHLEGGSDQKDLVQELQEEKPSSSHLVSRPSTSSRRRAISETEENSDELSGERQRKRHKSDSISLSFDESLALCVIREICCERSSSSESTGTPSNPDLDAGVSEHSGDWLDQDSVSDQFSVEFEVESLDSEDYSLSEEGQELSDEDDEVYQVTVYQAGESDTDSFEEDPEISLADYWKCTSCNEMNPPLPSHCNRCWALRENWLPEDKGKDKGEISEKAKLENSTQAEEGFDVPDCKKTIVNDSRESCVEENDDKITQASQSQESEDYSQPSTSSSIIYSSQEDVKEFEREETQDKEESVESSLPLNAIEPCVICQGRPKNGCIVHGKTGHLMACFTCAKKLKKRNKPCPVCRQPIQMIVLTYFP

NCCc1c2c(c3c4c(c5ccccc5nc14)C=CN3)OCS2 [Lissoclinidine B]
pIC50: 4.23

From BindingDB's records for doi:10.1016/j.bmc.2008.10.024 (National Cancer Institute-Frederick, 2008)
